# Experimental data reported in ChEMBL document CHEMBL1149534, “3-Arylamino-2H-1,2,4-benzothiadiazin-5-ol 1,1-dioxides as novel and selective CXCR2 antagonists” (Bioorg Med Chem Lett, 2007).
# pIC50: −log10 of the molar value.
# What was measured:
# [1] = biological target: T1, C-X-C chemokine receptor type 2 (Homo sapiens, UniProt P25025); assay: Displacement of human recombinant [125I]IL8 from CXCR2 receptor expressed in CHO cells; assay type: cell-based
# T1 sequence (P25025 whole entry): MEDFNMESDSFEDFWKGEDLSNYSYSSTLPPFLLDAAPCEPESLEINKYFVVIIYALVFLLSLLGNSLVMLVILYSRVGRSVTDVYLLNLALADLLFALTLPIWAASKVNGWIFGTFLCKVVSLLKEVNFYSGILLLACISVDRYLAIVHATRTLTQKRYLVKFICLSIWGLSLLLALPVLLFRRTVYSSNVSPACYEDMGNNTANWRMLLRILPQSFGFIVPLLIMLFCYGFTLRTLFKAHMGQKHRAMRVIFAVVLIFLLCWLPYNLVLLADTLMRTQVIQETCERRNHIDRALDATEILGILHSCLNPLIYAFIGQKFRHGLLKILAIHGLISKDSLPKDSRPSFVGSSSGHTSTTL
# Outline: (§1)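 Membranes from CHO cells expressing CXCR1 or CXCR2, with ~0.25 nM human recombinant [125I]-IL-8 as radioligand, run in 96-well format. Values are the mean of three individual experiments.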
# [2] = biological target: Interleukin-8 receptors, CXCR1/CXCR2 (Homo sapiens) (UniProt P25025+P25024); assay: Ratio of IC50 for CXCR2 receptor to IC50 CXCR1 receptor; assay type: protein assay
# Outline: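 Selectivity ratio from radioligand-binding IC50s at CXCR2 and CXCR1, using CHO-cell membranes expressing each receptor. Binding results are the mean of three individual experiments.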
# [3] = biological target: T2, C-X-C chemokine receptor type 1 (Homo sapiens, UniProt P25024); assay: Displacement of human recombinant [125I]IL8 from CXCR1 receptor expressed in CHO cells; assay type: cell-based; outline: as §1
# T2 sequence (P25024 whole entry): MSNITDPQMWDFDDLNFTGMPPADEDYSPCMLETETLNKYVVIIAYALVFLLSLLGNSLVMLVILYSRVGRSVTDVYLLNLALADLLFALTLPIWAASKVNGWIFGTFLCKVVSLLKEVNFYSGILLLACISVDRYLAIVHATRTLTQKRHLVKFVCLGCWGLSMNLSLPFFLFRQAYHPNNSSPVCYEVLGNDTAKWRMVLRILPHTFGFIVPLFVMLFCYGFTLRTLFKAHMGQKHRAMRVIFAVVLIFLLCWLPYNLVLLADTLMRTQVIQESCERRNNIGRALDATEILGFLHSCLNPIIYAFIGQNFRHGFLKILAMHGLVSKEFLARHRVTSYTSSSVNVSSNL
# [4] = biological target: T1, C-X-C chemokine receptor type 2; assay: Antagonist activity at CXCR2 receptor expressed in CHOK1 cells assessed as human IL8-induced calcium mobilization by FLIPR; assay type: functional, cell-based, CHO-K1
# Outline: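 Cells grown 24 h, loaded with Fluo-4 AM calcium dye, then exposed to compound at […] for 10 min at 37 °C. Ca2+ mobilization read on FLIPR as percent of maximal IL-8 response. IC50 taken as concentration giving 50% inhibition of the maximal IL-8 response.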
# [5] = Solubility in phosphate buffer at pH 7.4; assay type: physicochemical
# Outline: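 Aqueous solubility measured in 0.05 M phosphate buffer, pH 7.4, containing 2% DMSO. High-throughput HPLC-based read-out.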
# Cytochrome P450 2C9 = Cytochrome P450 2C9 (Homo sapiens, UniProt P11712); assay: Inhibition of human CYP2C9
# [6] = Half life in rat at 1.6 mg/kg, iv and 3.2 mg/kg, po; assay type: ADME, organism-based; settings: in vivo
# Cytochrome P450 1A2 = Cytochrome P450 1A2 (Homo sapiens, UniProt P05177); assay: Inhibition of human CYP1A2; assay type: ADME
# Cytochrome P450 2D6 = Cytochrome P450 2D6 (Homo sapiens, UniProt P10635); assay: Inhibition of human CYP2D6; assay type: ADME
# [7] = Bioavailability in rat at 3.2 mg/kg, po; assay type: ADME, organism-based; settings: in vivo
# [8] = Clearance in rat at 1.6 mg/kg, iv and […] mg/kg, po; assay type: ADME, organism-based; settings: in vivo
# [9] = Volume of distribution at steady state in rat at 1.6 mg/kg, iv and 3.2 mg/kg, po; assay type: ADME, organism-based; settings: in vivo, read-out: Vdss
# Cytochrome P450 3A4 = Cytochrome P450 3A4 (Homo sapiens, UniProt P08684); assay: Inhibition of human CYP3A4; assay type: ADME
# [10] = biological target: 5-hydroxytryptamine receptor 6 (Homo sapiens, UniProt P50406); assay: Inhibition of 5HT6 receptor
# [11] = biological target: T3, Adrenergic receptor alpha-1 (Homo sapiens, UniProt P35348+P25100+P35368); assay: Inhibition of adrenergic A1 receptor; assay type: protein assay
# [12] = biological target: 5-hydroxytryptamine receptor 4 (Homo sapiens, UniProt Q13639); assay: Inhibition of 5HT4A receptor
# Histamine H1 receptor = Histamine H1 receptor (Homo sapiens, UniProt P35367); assay: Inhibition of histamine H1 receptor
# [13] = biological target: 5-hydroxytryptamine receptor 1D (Homo sapiens, UniProt P28221); assay: Inhibition of 5HT1D receptor
# [14] = biological target: Plasminogen activator inhibitor 1 (Homo sapiens, UniProt P05121); assay: Inhibition of PAI1
# [15] = biological target: Beta-1 adrenergic receptor (Homo sapiens, UniProt P08588); assay: Inhibition of adrenergic beta-1 receptor
# [16] = biological target: T3, Adrenergic receptor alpha-1; assay: Inhibition of adrenergic alpha-1A receptor; assay type: protein assay
# Adenosine receptor A2a = Adenosine receptor A2a (Homo sapiens, UniProt P29274); assay: Inhibition of adenosine A2a receptor
# P2Y purinoceptor 1 = P2Y purinoceptor 1 (Homo sapiens, UniProt P47900); assay: Inhibition of P2Y1 receptor
# D(3) dopamine receptor = D(3) dopamine receptor (Homo sapiens, UniProt P35462); assay: Inhibition of dopamine D3 receptor
# Histamine H3 receptor = Histamine H3 receptor (Homo sapiens, UniProt Q9Y5N1); assay: Inhibition of histamine H3 receptor
# D(2) dopamine receptor = D(2) dopamine receptor (Homo sapiens, UniProt P14416); assay: Inhibition of dopamine D2 receptor
# [17] = biological target: 5-hydroxytryptamine receptor 2C (Homo sapiens, UniProt P28335); assay: Inhibition of 5HT2C receptor
# [18] = biological target: 5-hydroxytryptamine receptor 1A (Homo sapiens, UniProt P08908); assay: Inhibition of 5HT1A receptor
# [19] = biological target: 5-hydroxytryptamine receptor 7 (Homo sapiens, UniProt P34969); assay: Inhibition of 5HT7 receptor
# [20] = biological target: Mitogen-activated protein kinase 14 (Homo sapiens, UniProt Q16539); assay: Inhibition of P38alpha
# [21] = biological target: Beta-2 adrenergic receptor (Homo sapiens, UniProt P07550); assay: Inhibition of adrenergic beta2 receptor
# [22] = biological target: 5-hydroxytryptamine receptor 1B (Homo sapiens, UniProt P28222); assay: Inhibition of 5HT1B receptor
# 5-hydroxytryptamine receptor 1B, sequence (P28222 whole entry): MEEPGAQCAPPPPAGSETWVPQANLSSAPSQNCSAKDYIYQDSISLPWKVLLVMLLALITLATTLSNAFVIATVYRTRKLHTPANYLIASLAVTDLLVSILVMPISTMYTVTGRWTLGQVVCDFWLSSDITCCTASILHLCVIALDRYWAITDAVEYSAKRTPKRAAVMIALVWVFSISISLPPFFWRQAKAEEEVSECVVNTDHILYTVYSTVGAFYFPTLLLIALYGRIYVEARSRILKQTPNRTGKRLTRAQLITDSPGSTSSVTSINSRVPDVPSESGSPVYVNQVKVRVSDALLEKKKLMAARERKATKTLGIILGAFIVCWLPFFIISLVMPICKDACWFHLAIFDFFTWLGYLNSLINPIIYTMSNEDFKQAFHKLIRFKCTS
# D(2) dopamine receptor, sequence (P14416 whole entry): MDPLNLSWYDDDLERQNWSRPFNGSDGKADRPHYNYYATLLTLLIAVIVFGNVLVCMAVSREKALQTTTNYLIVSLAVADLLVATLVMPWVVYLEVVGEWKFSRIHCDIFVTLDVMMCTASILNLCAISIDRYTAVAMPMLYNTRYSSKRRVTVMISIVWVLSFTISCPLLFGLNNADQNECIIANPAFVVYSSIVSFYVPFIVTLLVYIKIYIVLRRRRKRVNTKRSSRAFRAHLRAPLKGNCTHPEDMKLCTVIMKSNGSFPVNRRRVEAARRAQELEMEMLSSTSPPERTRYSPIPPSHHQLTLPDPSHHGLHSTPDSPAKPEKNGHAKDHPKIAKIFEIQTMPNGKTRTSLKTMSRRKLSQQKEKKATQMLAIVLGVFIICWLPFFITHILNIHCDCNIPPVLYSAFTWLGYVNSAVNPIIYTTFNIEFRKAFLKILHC
# Cytochrome P450 3A4, sequence (P08684 whole entry): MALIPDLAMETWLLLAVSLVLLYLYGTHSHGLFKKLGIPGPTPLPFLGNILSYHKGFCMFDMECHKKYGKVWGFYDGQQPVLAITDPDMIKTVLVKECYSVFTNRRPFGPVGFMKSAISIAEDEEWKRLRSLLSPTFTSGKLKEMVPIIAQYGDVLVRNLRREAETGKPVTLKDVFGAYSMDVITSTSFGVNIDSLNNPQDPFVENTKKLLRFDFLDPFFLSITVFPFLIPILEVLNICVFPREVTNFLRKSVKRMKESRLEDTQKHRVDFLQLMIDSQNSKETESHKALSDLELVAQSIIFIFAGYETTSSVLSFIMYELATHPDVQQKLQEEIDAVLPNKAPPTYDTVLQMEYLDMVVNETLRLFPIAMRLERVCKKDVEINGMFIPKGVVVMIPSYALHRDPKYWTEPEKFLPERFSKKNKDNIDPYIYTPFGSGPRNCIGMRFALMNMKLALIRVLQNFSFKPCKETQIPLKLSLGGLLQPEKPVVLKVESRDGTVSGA
# Beta-2 adrenergic receptor, sequence (P07550 whole entry): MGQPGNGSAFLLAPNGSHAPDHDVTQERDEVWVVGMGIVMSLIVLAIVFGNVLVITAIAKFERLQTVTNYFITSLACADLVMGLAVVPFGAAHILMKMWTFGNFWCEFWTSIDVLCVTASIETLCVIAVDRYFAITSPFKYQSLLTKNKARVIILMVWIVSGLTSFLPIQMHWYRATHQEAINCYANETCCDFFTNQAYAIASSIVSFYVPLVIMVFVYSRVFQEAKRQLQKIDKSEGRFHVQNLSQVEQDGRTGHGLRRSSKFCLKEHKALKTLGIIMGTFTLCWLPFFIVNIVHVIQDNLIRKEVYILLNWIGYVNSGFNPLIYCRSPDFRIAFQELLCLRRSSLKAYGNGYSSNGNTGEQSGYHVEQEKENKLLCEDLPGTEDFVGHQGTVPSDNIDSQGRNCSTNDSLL
# 5-hydroxytryptamine receptor 1A, sequence (P08908 whole entry): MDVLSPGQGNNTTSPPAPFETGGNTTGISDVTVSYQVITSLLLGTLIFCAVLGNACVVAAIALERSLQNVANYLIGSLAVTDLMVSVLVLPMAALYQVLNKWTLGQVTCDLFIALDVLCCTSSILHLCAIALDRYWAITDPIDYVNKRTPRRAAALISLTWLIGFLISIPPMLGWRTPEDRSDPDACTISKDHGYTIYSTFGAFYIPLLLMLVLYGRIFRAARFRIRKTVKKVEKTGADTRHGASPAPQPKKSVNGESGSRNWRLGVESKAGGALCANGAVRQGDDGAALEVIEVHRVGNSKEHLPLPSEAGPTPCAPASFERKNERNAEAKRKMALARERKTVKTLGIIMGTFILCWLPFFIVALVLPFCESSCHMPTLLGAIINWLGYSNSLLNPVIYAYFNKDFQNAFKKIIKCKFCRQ
# Histamine H1 receptor, sequence (P35367 whole entry): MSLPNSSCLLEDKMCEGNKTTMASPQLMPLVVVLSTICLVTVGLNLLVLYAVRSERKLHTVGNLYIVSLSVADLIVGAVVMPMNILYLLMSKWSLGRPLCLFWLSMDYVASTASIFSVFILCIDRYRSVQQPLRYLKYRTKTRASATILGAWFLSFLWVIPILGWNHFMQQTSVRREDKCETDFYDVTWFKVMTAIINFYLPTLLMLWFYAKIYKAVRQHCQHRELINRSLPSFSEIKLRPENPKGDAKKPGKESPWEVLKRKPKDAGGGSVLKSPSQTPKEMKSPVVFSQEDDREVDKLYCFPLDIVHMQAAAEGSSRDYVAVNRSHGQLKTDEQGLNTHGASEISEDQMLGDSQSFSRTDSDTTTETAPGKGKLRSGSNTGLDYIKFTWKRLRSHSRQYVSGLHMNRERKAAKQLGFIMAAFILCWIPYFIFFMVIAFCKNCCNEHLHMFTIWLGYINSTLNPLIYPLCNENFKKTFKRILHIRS
# D(3) dopamine receptor, sequence (P35462 whole entry): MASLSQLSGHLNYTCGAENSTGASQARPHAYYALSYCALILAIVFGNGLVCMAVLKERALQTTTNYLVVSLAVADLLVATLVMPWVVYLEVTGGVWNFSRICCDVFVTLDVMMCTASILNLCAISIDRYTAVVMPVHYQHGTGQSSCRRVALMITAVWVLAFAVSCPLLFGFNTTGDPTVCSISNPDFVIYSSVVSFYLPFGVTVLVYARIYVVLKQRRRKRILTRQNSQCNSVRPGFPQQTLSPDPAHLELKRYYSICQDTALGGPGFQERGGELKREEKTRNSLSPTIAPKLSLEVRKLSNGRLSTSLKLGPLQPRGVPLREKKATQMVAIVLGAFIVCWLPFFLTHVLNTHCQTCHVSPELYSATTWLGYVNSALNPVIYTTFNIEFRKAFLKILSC
# 5-hydroxytryptamine receptor 4, sequence (Q13639 whole entry): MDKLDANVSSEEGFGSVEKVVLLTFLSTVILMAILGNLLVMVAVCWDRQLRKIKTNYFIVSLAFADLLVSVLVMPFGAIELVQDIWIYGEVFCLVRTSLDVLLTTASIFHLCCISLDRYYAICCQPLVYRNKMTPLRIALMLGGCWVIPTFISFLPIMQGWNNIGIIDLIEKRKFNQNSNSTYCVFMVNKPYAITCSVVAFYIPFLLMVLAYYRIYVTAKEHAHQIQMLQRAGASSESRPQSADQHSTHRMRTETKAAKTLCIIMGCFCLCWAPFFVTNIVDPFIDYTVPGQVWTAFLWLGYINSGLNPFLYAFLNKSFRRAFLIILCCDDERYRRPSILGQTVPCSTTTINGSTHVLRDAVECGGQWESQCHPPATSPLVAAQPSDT
# Cytochrome P450 1A2, sequence (P05177 whole entry): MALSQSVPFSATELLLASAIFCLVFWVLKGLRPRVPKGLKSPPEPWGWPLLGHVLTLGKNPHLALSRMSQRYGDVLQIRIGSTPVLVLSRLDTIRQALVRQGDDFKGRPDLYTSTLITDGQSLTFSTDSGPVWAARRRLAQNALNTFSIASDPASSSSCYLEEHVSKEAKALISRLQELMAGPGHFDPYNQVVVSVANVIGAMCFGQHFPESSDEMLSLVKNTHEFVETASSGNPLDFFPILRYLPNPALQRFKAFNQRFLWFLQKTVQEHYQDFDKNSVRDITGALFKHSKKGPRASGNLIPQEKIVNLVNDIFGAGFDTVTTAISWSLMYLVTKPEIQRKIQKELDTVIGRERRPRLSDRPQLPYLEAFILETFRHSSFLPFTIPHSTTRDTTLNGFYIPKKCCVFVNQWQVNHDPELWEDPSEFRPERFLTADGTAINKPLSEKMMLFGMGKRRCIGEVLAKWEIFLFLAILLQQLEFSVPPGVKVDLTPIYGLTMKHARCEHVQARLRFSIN
# 5-hydroxytryptamine receptor 6, sequence (P50406 whole entry): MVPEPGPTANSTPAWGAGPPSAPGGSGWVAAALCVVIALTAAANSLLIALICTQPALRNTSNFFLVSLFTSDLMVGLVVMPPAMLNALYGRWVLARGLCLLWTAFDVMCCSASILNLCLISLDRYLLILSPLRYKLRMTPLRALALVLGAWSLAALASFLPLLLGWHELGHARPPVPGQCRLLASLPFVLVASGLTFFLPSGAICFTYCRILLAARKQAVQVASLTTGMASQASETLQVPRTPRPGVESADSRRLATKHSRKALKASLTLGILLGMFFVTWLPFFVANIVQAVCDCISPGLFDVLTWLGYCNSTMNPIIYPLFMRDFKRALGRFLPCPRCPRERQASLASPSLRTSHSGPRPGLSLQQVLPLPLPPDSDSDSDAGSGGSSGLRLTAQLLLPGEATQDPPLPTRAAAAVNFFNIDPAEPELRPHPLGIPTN
# Histamine H3 receptor, sequence (Q9Y5N1 whole entry): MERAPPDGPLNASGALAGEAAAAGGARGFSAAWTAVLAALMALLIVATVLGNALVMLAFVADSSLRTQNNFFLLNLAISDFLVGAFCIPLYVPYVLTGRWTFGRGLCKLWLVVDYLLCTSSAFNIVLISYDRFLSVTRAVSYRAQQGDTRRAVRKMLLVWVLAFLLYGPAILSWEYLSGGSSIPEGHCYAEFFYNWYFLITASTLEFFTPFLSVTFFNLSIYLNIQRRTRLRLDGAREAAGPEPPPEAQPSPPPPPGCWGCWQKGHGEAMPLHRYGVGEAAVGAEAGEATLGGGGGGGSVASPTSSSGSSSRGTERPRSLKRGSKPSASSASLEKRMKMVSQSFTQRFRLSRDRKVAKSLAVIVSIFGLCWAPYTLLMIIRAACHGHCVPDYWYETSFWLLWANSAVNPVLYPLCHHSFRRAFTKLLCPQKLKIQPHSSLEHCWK
compound,measurement,setting,value
O=S1(=O)N=C(Nc2ccccc2Cl)Nc2c(O)cccc21,pIC50,[1],5.28
O=S1(=O)N=C(Nc2ccccc2Br)Nc2c(O)cc(Cl)cc21,Ratio IC50,[2],< 100
O=S1(=O)NC(Nc2ccccc2Br)=Nc2c(O)cc(F)cc21,pIC50,[1],6.44
O=S1(=O)N=C(Nc2ccccc2Cl)Nc2c(O)cc(Cl)cc21,pIC50,[3],4.62
same,pIC50,[4],6.28
same,pIC50,[1],7.04
same,solubility,[5],68 µM
same,Ratio IC50,[2],< 100
CC[C@@H](C)NC1=Nc2c(O)cc(Cl)cc2S(=O)(=O)N1,pIC50,[1],4.82
O=S1(=O)N=C(Nc2cc(F)ccc2Br)Nc2c(O)cc(Cl)cc21,pIC50,[1],5.41
COc1ccccc1NC1=Nc2c(O)cc(Cl)cc2S(=O)(=O)N1,pIC50,[1],6.60
O=S1(=O)NC(Nc2ccccc2Br)=Nc2c(O)cc(Cl)cc21,pIC50,[3],4.89
same,pIC50,[4],6.40
same,pIC50,[1],7.19
same,solubility,[5],31 µM
O=S1(=O)N=C(Nc2ccccc2F)Nc2c(O)cc(Cl)cc21,pIC50,[1],6.13
O=S1(=O)N=C(NC2CCCC2)Nc2c(O)cc(Cl)cc21,pIC50,[1],4.70
O=S1(=O)N=C(Nc2cccc(F)c2Cl)Nc2c(O)cc(Cl)cc21,Ratio IC50,[2],< 100
O=C(O)c1ccccc1NC1=Nc2c(O)cc(Cl)cc2S(=O)(=O)N1,pIC50,[1],< 4.52
O=S1(=O)NC(NCc2ccccc2Cl)=Nc2c(O)cc(Cl)cc21,pIC50,[1],< 4.52
O=S1(=O)NC(Nc2ccccc2-c2ccccc2)=Nc2c(O)cc(Cl)cc21,pIC50,[1],6.64
O=S1(=O)N=C(Nc2ccc(F)cc2Br)Nc2c(O)cc(Cl)cc21,pIC50,[1],6.92
O=[N+]([O-])c1cc(O)c2c(c1)S(=O)(=O)N=C(Nc1ccccc1Cl)N2,pIC50,Cytochrome P450 2C9,6.22
same,half-life,[6],2 h
same,pIC50,Cytochrome P450 1A2,< 4.60
same,pIC50,[3],4.92
same,pIC50,[4],5.96
same,pIC50,Cytochrome P450 2D6,< 4.60
same,bioavailability,[7],5%
same,clearance,[8],23 mL/min/kg
same,pIC50,[1],7.09
same,solubility,[5],188 µM
same,Vd,[9],0.53 L/kg
same,pIC50,Cytochrome P450 3A4,< 4.60
same,Ratio IC50,[2],< 100
O=S1(=O)N=C(Nc2ccccc2Br)Nc2c(O)ccc(Cl)c21,pIC50,[1],6.32
O=S1(=O)N=C(Nc2cccc(Br)c2)Nc2c(O)cc(Cl)cc21,pIC50,[1],5.21
CC(=O)c1ccccc1NC1=Nc2c(O)cc(Cl)cc2S(=O)(=O)N1,pIC50,[1],5.35
O=S1(=O)N=C(Nc2ccccc2Oc2ccccc2)Nc2c(O)cc(Cl)cc21,pIC50,[3],4.70
same,pIC50,[4],6.49
same,pIC50,[1],7.27
same,solubility,[5],< 1 µM
same,Ratio IC50,[2],< 100
O=S1(=O)N=C(Nc2ccccc2Br)Nc2c(O)cc(Br)cc21,pIC50,[1],7.15
O=S1(=O)NC(Nc2ccc(Br)cc2)=Nc2c(O)cc(Cl)cc21,pIC50,[1],5.29
O=S1(=O)NC(Nc2ccccc2C(F)(F)F)=Nc2c(O)cc(Cl)cc21,pIC50,[1],6.08
O=S1(=O)N=C(Nc2ccccc2Br)Nc2c(O)ccc(F)c21,pIC50,[1],5.52
O=[N+]([O-])c1cc(O)c2c(c1)S(=O)(=O)N=C(Nc1ccccc1Br)N2,pIC50,[3],5.49
same,pIC50,[4],6.22
same,pIC50,[1],7.59
same,solubility,[5],233 µM
same,Ratio IC50,[2],< 100
O=S1(=O)NC(NCc2ccccc2)=Nc2c(O)cc(Cl)cc21,pIC50,[1],5.10
O=S1(=O)NC(Nc2cccc(F)c2Cl)=Nc2c(O)cc(Cl)cc21,pIC50,[3],4.89
same,pIC50,[4],6.34
same,pIC50,[1],7.19
same,solubility,[5],160 µM
Cc1ccccc1NC1=NS(=O)(=O)c2cc(Cl)cc(O)c2N1,pIC50,[1],6.41
O=[N+]([O-])c1cc(O)c2c(c1)S(=O)(=O)N=C(Nc1ccccc1Oc1ccccc1)N2,pIC50,[10],< 5.10
same,IC50,[11],> 25 µM
same,pIC50,[12],< 4.60
same,pIC50,Histamine H1 receptor,< 5.00
same,pIC50,[13],< 5.49
same,pIC50,[14],5.10
same,pIC50,[15],< 4.60
same,IC50,[16],1 µM
same,pIC50,Adenosine receptor A2a,4.60
same,pIC50,P2Y purinoceptor 1,< 4.60
same,pIC50,D(3) dopamine receptor,< 5.49
same,pIC50,Histamine H3 receptor,< 5.49
same,pIC50,D(2) dopamine receptor,< 5.49
same,pIC50,[17],< 5.00
same,pIC50,[18],< 5.49
same,pIC50,[19],4.60
same,pIC50,[3],5.12
same,pIC50,[20],4.60
same,pIC50,[4],6.31
same,pIC50,[21],< 4.60
same,pIC50,[1],7.27
same,pIC50,[22],< 5.49
same,solubility,[5],2 µM
same,Ratio IC50,[2],< 100
Cc1cc(O)c2c(c1)S(=O)(=O)N=C(Nc1ccccc1Br)N2,pIC50,[1],6.55
O=S1(=O)N=C(Nc2ccccc2N2CCOCC2)Nc2c(O)cc(Cl)cc21,pIC50,[1],< 4.52
O=S1(=O)N=C(Nc2ccccc2)Nc2c(O)cc(Cl)cc21,pIC50,[1],5.62
O=S1(=O)NC(Nc2c(F)cccc2Br)=Nc2c(O)cc(Cl)cc21,pIC50,[1],5.80
O=S1(=O)NC(Nc2ccccc2OC(F)(F)F)=Nc2c(O)cc(Cl)cc21,pIC50,[1],6.03
